This is a sample that favours compounds with a hit; in the whole collection about 4.6% have one here.
OX1R antag-1 = human HCRTR1 antagonism | O43613 | CHO/OX1R cells, Fluo-8 calcium fluorescence, orexin A | inhibition, % at 5 µM | 330,000 compounds, 0.43% hits | AID 434989;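 active = inhibition above its plate's threshold, mean inhibition of all tested compounds on the plate plus 3 SD, cut at about 37% in these data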;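 also: 0% = orexin A challenge wells and 100% = SB-334867-A antagonist wells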
Target sequence (O43613 whole entry, looked up): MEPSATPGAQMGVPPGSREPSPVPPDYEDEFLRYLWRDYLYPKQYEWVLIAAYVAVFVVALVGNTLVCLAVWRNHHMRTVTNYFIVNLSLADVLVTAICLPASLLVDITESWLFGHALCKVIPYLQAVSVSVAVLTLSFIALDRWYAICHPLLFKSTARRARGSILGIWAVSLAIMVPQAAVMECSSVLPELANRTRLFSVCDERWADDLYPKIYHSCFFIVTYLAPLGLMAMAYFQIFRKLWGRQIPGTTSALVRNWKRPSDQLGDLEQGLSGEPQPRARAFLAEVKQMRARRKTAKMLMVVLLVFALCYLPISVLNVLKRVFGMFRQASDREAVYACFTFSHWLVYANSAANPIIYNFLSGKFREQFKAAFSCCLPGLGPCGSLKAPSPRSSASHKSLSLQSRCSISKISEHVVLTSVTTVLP
TAAR1 antag = human TAAR1 antagonism; Q96RJ0; CHO RD-HGA16 TAAR1, Fluo-8 calcium fluorescence, antagonist; inhibition, % at 3 µM; 360,000 compounds, 1.5% hits; AID 624466;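 active = inhibition above a per-plate cutoff, the mean inhibition of test compounds on that plate plus 3 SD, cut at about 49% in these data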;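 also: 0% = DMSO plus EC80 beta-PEA response and 100% = DMSO alone without agonist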
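Material: RD-HGA16 CHO cells with stable hTAAR1 and Gα16; Dosing: single nominal final test compound concentration of 3 µM; Schedule: seeding 17-24 h prior, 75-min 37 °C, 30-min RT dye loading; Detection: kinetic Fluo-8 calcium fluorescence measurement; Measure: % inhibition from peak post-agonist over basal fluorescence ratio; Benchmarks: vehicle and agonist controls.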
OX1R antag-2 = blocks the human orexin 1 receptor | O43613 | OX1R-expressing cells, FRET antagonist read-out | inhibition, % at 6.6 µM | 330,000 compounds, 1.8% hits; in the data active = inhibition mostly above about 38%, no sharp cut-off; inactive = mostly below about 40%;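 also: 0% = agonist challenge alone and 100% = reference antagonist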
TAAR1 ag = agonists of human TAAR1; CHO RD-HGA16 TAAR1, Fluo-8 calcium fluorescence; vehicle wells 0%, saturating PEA agonist 100%; activation, % at 3 µM; 360,000 compounds, 0.99% hits; AID 624467;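 active = activation above the mean activation of all test compounds in the run plus 3 SD, cut at about 38% in these data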
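Test system: RD-HGA16 (CHO) cells co-expressing Gα16 and hTAAR1 / Benchmarks: DMSO vehicle as 0%, PEA at EC100 as 100% / Repeats: no replicates (n 1) / Measure: % activation from peak over basal fluorescence ratio, DMSO-to-PEA scaled / Timing: 17-24 h plating, Fluo-8 75 min 37 °C, 30 min RT / Technique: kinetic Fluo-8 calcium fluorescence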
CHO parental Ca = signal in parental CHO cells, OX1R antagonist counter-screen. parental CHO-K1, ATP-induced calcium, Fluo-8 fluorescence. inhibition, % at 5.6 µM. 330,000 compounds, 0.63% hits;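 active = inhibition above that plate's mean sample inhibition plus 3 SD, cut at about 26% in these data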;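 also: 0% = ATP-challenged DMSO wells and 100% = DMSO wells without ATP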
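Assay system: untransfected parental CHO cell line. Also added: ATP agonist challenge. Dosing: one dose, 5.6 µM nominal. Measured by: Fluo-8 fluorescence. Read-out: % inhibition. Benchmarks: ATP wells versus no-ATP DMSO wells. Repeats: no replicates.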
GPR7 antagonist = blocks human GPR7 receptor signaling. GPR7-expressing cells, fluorescence antagonist assay. inhibition, % at 4.4 µM. 290,000 compounds, 1.1% hits. AID 1861; in the data active = inhibition above about 16%, passing the limit was not always enough;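 also: cells stimulated with the agonist NPW; 0% = agonist with vehicle and 100% = vehicle without agonist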
Target sequence (P48145 whole entry, looked up): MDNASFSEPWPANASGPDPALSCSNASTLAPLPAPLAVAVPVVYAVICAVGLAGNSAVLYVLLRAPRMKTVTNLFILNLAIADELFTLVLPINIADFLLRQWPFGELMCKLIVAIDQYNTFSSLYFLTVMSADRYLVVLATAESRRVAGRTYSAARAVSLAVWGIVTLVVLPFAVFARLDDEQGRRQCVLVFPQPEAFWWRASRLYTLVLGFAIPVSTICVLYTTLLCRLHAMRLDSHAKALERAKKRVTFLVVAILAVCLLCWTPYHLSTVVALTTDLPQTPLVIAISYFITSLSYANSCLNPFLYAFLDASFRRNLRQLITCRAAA
* marks the source's active call; other numbers are inactive results; . = not tested or not shown.

SMILES	OX1R antag-1	TAAR1 antag	OX1R antag-2	TAAR1 ag	CHO parental Ca	GPR7 antagonist
Cc1cc(C)cc(N2C(N)=NC(N)=NC2c2ccccc2F)c1 (stereo unspecified)	-27.2	-14.1	-3.4	-0.2	-12.1	-5.3
CC(C)(C)c1ccc(C(=O)NC(=O)COC(=O)c2ccco2)cc1	.	-0.8	.	-0.8	.	.
CSc1nnc(-c2ccc([N+](=O)[O-])cc2)o1	-2.9	10.2	61.6*	2.3	-8.7	-5.7
CN(C(=O)Nc1ccc(Cl)c(Cl)c1)c1ccccc1C(=O)O	18.1	20.2	9.8	6.7	35.4*	-7.1
COc1cc(C(=O)Nc2scc(-c3ccc(Br)cc3)c2C(=O)O)cc(OC)c1OC	-3.8	27.9	54.2*	6.8	-8.7	-12.3
COC(=O)c1cc(C(=O)OCC(=O)NC2CCCC2)cc([N+](=O)[O-])c1	-12.6	-10.7	33.9	-1.9	0.7	-7.0
O=C(NCc1cccnc1)c1cc(C2CCCN(S(=O)(=O)c3ccccc3)C2)on1 (stereo unspecified)	.	-5.2	.	1.0	.	.
Cc1cccc(NC(=O)CN2C(=O)N/C(=C\c3ccc(-c4cccc(C(=O)O)c4)o3)C2=O)c1	5.2	-43.4	-86.6	3.0	1.5	0.0
Cc1ccc(Nc2cc(C)nc(-c3ccccc3O)n2)cc1	-14.3	21.0	27.9	11.1	-7.2	-8.2
CCN1CCN(C(=O)c2cc(-c3ccc(Cl)s3)nc3ccccc23)CC1	.	4.8	.	19.7	.	-8.1
O=[N+]([O-])c1ccc(NCCCNS(=O)(=O)c2ccc(Cl)cc2)c(Cl)c1	-1.3	-7.6	16.2	2.1	7.4	54.1*
CCC(=O)N1CCc2cc(S(=O)(=O)NCCC(=O)N3CC=C(c4ccccc4)CC3)ccc21	4.7	17.1	55.4*	3.6	11.6	-3.0
COCc1c(C(=O)NCCOc2ccc(Cl)cc2)oc2ccccc12	-8.4	3.3	34.4*	10.8	-24.0	.
CCOC(=O)c1c(NC(=O)CSc2nnc(-c3c[nH]c4ccccc34)n2CCOC)sc2c1CCCCC2	12.5	-25.0	44.6*	-1.0	-8.8	-17.4
O=C(CSc1nc(-c2ccccc2Cl)ns1)Nc1ccc2c(c1)OCO2	-10.2	27.0	9.6	4.4	-10.3	8.4
CSc1ccccc1OCc1cc(C(=O)N2CCSCC2)no1	2.1	-13.1	15.8	-0.3	-7.3	-0.8
CCOc1ccc(C(CC(=O)O)NC(=O)c2ccco2)cc1OC (stereo unspecified)	-29.2	-2.6	-5.7	2.8	3.5	-3.6
COc1ccc(CCC(C)NCc2ccc(Cl)c(Cl)c2)cc1 (stereo unspecified)	-19.9	1.2	7.0	20.7	2.1	13.9
Cc1ccc2nc3c(cc(C(=O)NC4CCCCC4)c(=N)n3C3CCCCC3)c(=O)n2c1	-11.7	-16.2	16.7	0.3	-14.8	-17.7
O=[N+]([O-])c1ccc2nc(-c3ccc(Cl)cc3)[nH]c2c1	11.8	21.2	24.9	35.2	20.0	24.1*
COc1ccccc1CNC(=O)Nc1nc(C(N)C(C)C)cs1 (stereo unspecified)	.	1.5	.	1.7	.	.
Cc1cc(/C=C2\SC(=O)NC2=O)c(C)n1-c1ccc(N(C)C)cc1	-15.0	17.2	24.4	-3.0	-6.8	-14.7
Cn1nnnc1SCC(=O)N1CCN(c2ccc(Cl)cc2)CC1	-13.2	-5.5	3.1	10.9	-11.8	15.8*
O=[N+]([O-])c1ccc(S(=O)(=O)NCCc2cn3ccccc3n2)cc1	-11.2	-11.2	42.4*	-0.1	-8.1	-7.4
Cc1nn(-c2nc3ccccc3s2)c(C)c1Oc1ccccc1O	67.0*	.	37.9	.	31.5*	-8.8
SMILES	OX1R antag-1	TAAR1 antag	OX1R antag-2	TAAR1 ag	CHO parental Ca	GPR7 antagonist
c1ccc(-c2nc(NCc3cccnc3)c3oc4ccccc4c3n2)cc1	22.1	12.3	68.0*	9.0	-23.8	-7.4
Cn1cnnc1SCC(=O)Nc1ccc2nc(SCc3cccc4ccccc34)sc2c1	-14.5	16.6	34.9	41.7*	-34.7	18.1
C/C(=N/NC(=O)c1cc2ccccc2cc1O)C1C(=O)c2ccccc2C1=O	12.3	-1.9	65.2*	8.7	-8.4	1.6
COc1ccc(S(=O)(=O)Cc2ccc(C(=O)N3CCN(c4cc(Cl)ccc4C)CC3)o2)cc1	-18.6	48.8*	6.4	1.2	2.4	-10.7
Cc1ccc(S(=O)(=O)N2CCOCC2)cc1NC(=O)c1cccc(S(=O)(=O)N2CCCC2)c1	-17.3	28.6	0.1	10.1	-22.2	-1.7
CCn1cc(/C=C/C(=O)Nc2ccn(Cc3c(F)c(F)c(F)c(F)c3F)n2)cn1	-13.5	7.7	12.0	7.5	-8.4	-8.8
CCN(CC)S(=O)(=O)c1ccc(N=NC2=C(O)CCCC2=O)cc1	-12.9	0.5	54.9*	1.9	-9.7	-6.6
COc1ccccc1/C=C/C(=O)Nc1cccc(C(C)=O)c1	0.2	14.0	60.2*	7.2	-20.5	-2.8
CC(=O)Nc1ccc(NC(=O)C(C)NC(C)c2cccc3ccccc23)cc1 (stereo unspecified)	-15.7	-15.9	28.3	1.0	-1.1	-5.3
Cc1ccccc1NC(=O)c1cccc(N2C(=O)C3C4CC(C(Br)C4Br)C3C2=O)c1 (stereo unspecified)	.	73.3*	.	41.2*	.	17.6
C[n+]1c(-c2ccccc2)sc([S-])c1-c1ccccc1	-23.4	-13.6	15.1	-1.6	39.5*	.
Cc1nnc(N/N=C/c2c(Cl)cccc2Cl)n1N	-14.8	2.7	61.1*	-0.5	-4.8	-1.7
CCOc1ccc([C@@H]2CC=C(C(=O)O)[C@H](c3ccc(F)cc3)N2S(=O)(=O)c2ccc(C)cc2)cc1	1.6	15.2	21.8	13.0	-9.4	.
CC(C)COc1ccc(-c2nnc(-c3ccco3)o2)cc1	-23.6	-8.3	8.1	10.2	-12.2	1.6
Cc1ccc(C(=O)C(SC(C)(C)C)n2cncn2)cc1 (stereo unspecified)	-27.5	-21.8	2.8	5.7	-8.9	4.6
CCCCC[C@H](O)/C=C/[C@H]1CCC(=O)[C@@H]1CCCCCCC(=O)N1CCCCC1CO (stereo partly specified)	-2.0	71.3*	-9.6	22.9	-1.1	24.7
Cc1ccc(NC(=O)CSCC(=O)OC(C)C(=O)Nc2ccccc2C)cc1 (stereo unspecified)	.	-25.3	.	1.3	.	.
COc1c2ccoc2c(OC[C@@H](O)C(C)(C)OC)c2oc(=O)ccc12	-4.9	2.5	10.5	1.5	-6.9	-5.6
Cc1cc(Cl)ccc1OCC(=O)Nc1ccccc1NS(=O)(=O)c1cccs1	-7.9	10.8	40.6*	2.1	13.6	-13.2
O=C(/C=C/c1ccccc1)Nc1nc(-c2ccncc2)cs1	-17.8	49.6*	25.4	2.5	17.3	15.1
CC(=O)NCCNc1ccc([N+](=O)[O-])cc1C#N	4.7	-4.1	67.1*	1.0	6.1	-9.1
COc1ccc(-c2nc3ccc([N+](=O)[O-])cc3[nH]2)cc1	-9.1	-21.9	18.6	15.4	-0.1	10.5
CC(=O)Nc1ccc(-c2cn3c(n2)SCC3)cc1	0.1	-14.2	-4.0	6.3	0.0	-11.1

Assay outcomes: PubChem BioAssay, The Scripps Research Institute Molecular Screening Center
